Measurements reported in ChEMBL document CHEMBL1212832, “Antiprotozoal steroidal saponins from the marine sponge Pandaros acanthifolium” (J Nat Prod, 2010).
Calls of active or inactive are those of the source. No cut-off for these calls is given here.

How the values were obtained:
[1] = Inhibition of Plasmodium falciparum recombinant FabI at 20 ug/mL by spectrophotometric analysis
[2] = target: T1, 3-oxoacyl-acyl-carrier protein reductase (Plasmodium falciparum) (UniProt Q965D6); experiment: Inhibition of Plasmodium falciparum recombinant FabG at 20 ug/mL by spectrophotometric analysis
T1 sequence (whole entry): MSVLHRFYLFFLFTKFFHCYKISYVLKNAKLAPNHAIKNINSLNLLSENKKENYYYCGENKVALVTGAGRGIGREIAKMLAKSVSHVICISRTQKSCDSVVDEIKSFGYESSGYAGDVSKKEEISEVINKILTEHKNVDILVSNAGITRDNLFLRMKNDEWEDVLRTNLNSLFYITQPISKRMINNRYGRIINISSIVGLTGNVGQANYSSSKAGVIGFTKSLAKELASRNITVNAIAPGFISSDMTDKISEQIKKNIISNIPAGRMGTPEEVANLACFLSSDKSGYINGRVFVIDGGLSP

[3] = target: T2, Fatty acid synthase (Plasmodium falciparum) (UniProt Q965D7); experiment: Inhibition of Plasmodium falciparum recombinant FabZ at 20 ug/mL by spectrophotometric analysis
T2 sequence (whole entry): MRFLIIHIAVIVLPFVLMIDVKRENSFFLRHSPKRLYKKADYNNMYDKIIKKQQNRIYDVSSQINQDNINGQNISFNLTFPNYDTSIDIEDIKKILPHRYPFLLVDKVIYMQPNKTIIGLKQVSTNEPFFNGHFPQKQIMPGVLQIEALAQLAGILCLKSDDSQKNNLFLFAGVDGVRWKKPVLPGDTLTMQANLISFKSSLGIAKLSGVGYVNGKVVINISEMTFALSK

[4] = system: Trypanosoma cruzi; experiment: Trypanocidal activity against trypomastigote form of Trypanosoma cruzi Tulahuen infected in rat L6 cells after 96 hrs; type: functional, organism-based; conditions: L6, 96 h
Outline: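 L6 cells seeded at 2000 per well in RPMI 1640 with 10% FBS, 2 mM L-glutamine; after 24 h, 5000 trypomastigotes of the LacZ-expressing C2C4 line added. After 48 h, medium replaced with seven 3-fold dilutions (90–0.12 µg/mL) for 96 h.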

[5] = system: Leishmania donovani; experiment: Antileishmanial activity against Leishmania donovani (MHOM/ET/67/L82) amastigotes after 72 hrs; type: functional, organism-based; conditions: MHOM/ET/67/L82, 72 h
[6] = system: Trypanosoma brucei rhodesiense; experiment: Trypanocidal activity against Trypanosoma brucei rhodesiense STIB 900 after 72 hrs; type: functional, organism-based; conditions: STIB 900, 72 h
Outline: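 Bloodstream forms (10^4 per well) in MEM with 25 mM HEPES, extra glucose, non-essential amino acids, 2-mercaptoethanol, pyruvate and 15% heat-inactivated horse serum; seven 3-fold dilutions from 90 to 0.12 µg/mL, 72 h at 37 °C, 5% CO2. Resazurin added for 2–4 h, fluorescence at ex 536/em 588 nm; melarsoprol as standard.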

[7] = system: Plasmodium falciparum; experiment: Antimalarial activity against chloroquine and pyrimethamine-resistant Plasmodium falciparum K1 assessed as inhibition of [3H]hypoxanthine incorporation after 48 hrs by scintillation counting; type: functional, organism-based
Outline: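 K1 strain (chloroquine- and pyrimethamine-resistant) cultured in RPMI 1640 with 5% Albumax II, 0.2% w/v glucose, 0.03% L-glutamine. Two-fold dilution series from DMSO stocks, final DMSO ≤0.25%. 48 h at 37 °C, then 0.1 µCi [3H]-hypoxanthine added and incubated 24 h more. Freeze-stopped at -80 °C, harvested onto glass fiber filters, scintillation counted. IC50 calculated. Chloroquine as standard.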

[8] = system: L6; experiment: Cytotoxicity against rat L6 cells after 72 hrs by Alamar blue assay; type: cell-based; conditions: l6, 72 h
Outline: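 4 × 10^4 L6 cells per well in RPMI 1640 with 10% FBS and L-glutamine, exposed 72 h to seven 3-fold dilutions (90–0.12 µg/mL). Resazurin (Alamar Blue) added for 2 h, fluorescence read at ex 536/em 588 nm.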

In the case of `CC[C@@H](C(=O)C[C@@H](C)C1=C(O)C(=O)[C@@H]2[C@@H]3CC[C@H]4C[C@@H](O[C@@H]5O[C@H](C(=O)O)[C@@H](O)[C@H](O)[C@H]5O)CC[C@]4(C)[C@H]3CC[C@]12C)C(C)C`, the Activity [1] is reported as “inactive”, the Activity [2] is reported as “inactive” and the Activity [3] is reported as “inactive”.
`O=C(Cn1ccnc1[N+](=O)[O-])NCc1ccccc1` [BENZNIDAZOLE] gave an IC50 [4] of 2.64 µM.
For `CC[C@@H](C(=O)C[C@@H](C)C1=C(O)C(=O)[C@@H]2[C@@H]3CC[C@H]4C[C@@H](O[C@@H]5O[C@H](C(=O)OC)[C@@H](O)[C@H](O)[C@H]5O[C@@H]5O[C@H](CO)[C@@H](O)[C@H](O)[C@H]5O)CC[C@]4(C)[C@H]3CC[C@]12C)C(C)C` [METHYL ESTER PANDAROSIDE A], the IC50 [5] was 66.3 µM, the Activity [1] was “inactive” and the Activity [2] was “inactive”. The IC50 [6] was 114 µM, the IC50 [7] was over 25 µM and the Activity [3] was “inactive”. It also gave an Activity [8] of over 120 µM and an IC50 [4] of over 120 µM.
For `COC(=O)[C@H]1O[C@@H](O[C@H]2CC[C@@]3(C)[C@@H](CC[C@H]4[C@H]5C(=O)C(O)=C([C@H](C)CC(=O)CC(C)C)[C@@]5(C)CC[C@@H]43)C2)[C@H](O[C@@H]2O[C@H](CO)[C@@H](O)[C@H](O)[C@H]2O)[C@@H](O)[C@@H]1O` [METHYL ESTER PANDAROSIDE C], the IC50 [5] was 44.2 µM, the Activity [1] was “inactive” and the Activity [2] was “inactive”. For the same compound, the IC50 [6] was 61.4 µM, the IC50 [7] was over 25 µM and the Activity [3] was “inactive”. For the same compound, the Activity [8] was over 120 µM and the IC50 [4] was 100 µM.
In the case of `COC(=O)[C@H]1O[C@@H](O[C@H]2CC[C@@]3(C)[C@@H](CC[C@H]4[C@H]5C(=O)C(O)=C([C@H](C)CC(=O)CC(C)C)[C@@]5(C)CC[C@@H]43)C2)[C@H](O)[C@@H](O)[C@@H]1O` [METHYL ESTER PANDAROSIDE D], the IC50 [5] is reported as 13.7 µM, the Activity [1] is reported as “inactive” and the Activity [2] is reported as “inactive”. For the same compound, the IC50 [6] was 40.4 µM, the IC50 [7] was 5.1 µM and the Activity [3] was “inactive”. It also gave an Activity [8] of 106 µM and an IC50 [4] of 21.6 µM.
With `C=C(C(=O)C[C@@H](C)C1=C(O)C(=O)[C@@H]2C3=C(CC[C@]12C)[C@@]1(C)CC[C@H](O[C@@H]2O[C@H](C(=O)OC)[C@@H](O)[C@H](O[C@@H]4OC[C@@H](O)[C@H](O)[C@H]4O)[C@H]2O)C[C@@H]1CC3)C(C)C` [METHYL ESTER PANDAROSIDE E] the IC50 [5] was 41.3 µM, the Activity [1] was “inactive” and the Activity [2] was “inactive”. The IC50 [6] was 14.3 µM, the IC50 [7] was 5.9 µM and the Activity [3] was “inactive”. For the same compound, the Activity [8] was 76.9 µM and the IC50 [4] was 61.9 µM.
In the case of `COC(=O)[C@H]1O[C@@H](O[C@H]2CC[C@]3(C)C4=C(CC[C@H]3C2)[C@H]2C(=O)C(O)=C([C@H](C)CC(=O)[C@H](C)C(C)C)[C@@]2(C)CC4)[C@H](O)[C@@H](O[C@@H]2OC[C@@H](O)[C@H](O)[C@H]2O)[C@@H]1O` [METHYL ESTER PANDAROSIDE F], the IC50 [5] is reported as 26.8 µM, the Activity [1] is reported as “inactive” and the Activity [2] is reported as “inactive”. For the same compound, the IC50 [6] was 54.4 µM, the IC50 [7] was 9.9 µM and the Activity [3] was “inactive”. For the same compound, the Activity [8] was 42.1 µM and the IC50 [4] was 25.1 µM.
With `CC[C@@H](C(=O)C[C@@H](C)C1=C(O)C(=O)[C@@H]2[C@@H]3CC[C@H]4C[C@@H](O[C@@H]5O[C@H](C(=O)OC)[C@@H](O)[C@H](O[C@@H]6OC[C@@H](O)[C@H](O)[C@H]6O)[C@H]5O)CC[C@]4(C)[C@H]3CC[C@]12C)C(C)C` [METHYL ESTER PANDAROSIDE H] the IC50 [5] was 16.5 µM, the Activity [1] was “inactive” and the Activity [2] was “inactive”. For the same compound, the IC50 [6] was 19.9 µM, the IC50 [7] was 10.2 µM and the Activity [3] was “inactive”. For the same compound, the Activity [8] was 43.3 µM and the IC50 [4] was 36.1 µM.
In the case of `CC[C@@H](C(=O)C[C@@H](C)C1=C(O)C(=O)[C@@H]2[C@@H]3CC[C@H]4C[C@@H](O[C@@H]5O[C@H](C(=O)OC)[C@@H](O[C@H]6O[C@H](C)[C@@H](O)[C@H](O)[C@@H]6O)[C@H](O)[C@H]5O)CC[C@]4(C)[C@H]3CC[C@]12C)C(C)C` [METHYL ESTER PANDAROSIDE I], the IC50 [5] is reported as 28.7 µM, the Activity [1] is reported as “inactive” and the Activity [2] is reported as “inactive”. The IC50 [6] was 27.2 µM, the IC50 [7] was 13 µM and the Activity [3] was “inactive”. For the same compound, the Activity [8] was 59.6 µM and the IC50 [4] was 21.7 µM.
For `CC[C@@H](C(=O)C[C@@H](C)C1=C(O)C(=O)[C@@H]2[C@@H]3CC[C@H]4C[C@@H](O[C@@H]5O[C@H](C(=O)O)[C@@H](O)[C@H](O)[C@H]5O[C@@H]5O[C@H](CO)[C@@H](O)[C@H](O)[C@H]5O)CC[C@]4(C)[C@H]3CC[C@]12C)C(C)C` [PANDAROSIDE A], the IC50 [5] was 19.7 µM, the Activity [1] was “inactive” and the Activity [2] was “inactive”. The IC50 [6] was 9.1 µM, the IC50 [7] was 17.6 µM and the Activity [3] was “inactive”. The Activity [8] was 48.9 µM and the IC50 [4] was 52.2 µM.
With `CC(C)CC(=O)C[C@@H](C)C1=C(O)C(=O)[C@@H]2[C@@H]3CC[C@H]4C[C@@H](O[C@@H]5O[C@H](C(=O)O)[C@@H](O)[C@H](O)[C@H]5O[C@@H]5O[C@H](CO)[C@@H](O)[C@H](O)[C@H]5O)CC[C@]4(C)[C@H]3CC[C@]12C` [PANDAROSIDE C] the IC50 [5] was over 120 µM, the Activity [1] was “inactive” and the Activity [2] was “inactive”. The IC50 [6] was 66.4 µM, the IC50 [7] was over 25 µM and the Activity [3] was “inactive”. The Activity [8] was over 120 µM and the IC50 [4] was over 120 µM.
For `CC(C)CC(=O)C[C@@H](C)C1=C(O)C(=O)[C@@H]2[C@@H]3CC[C@H]4C[C@@H](O[C@@H]5O[C@H](C(=O)O)[C@@H](O)[C@H](O)[C@H]5O)CC[C@]4(C)[C@H]3CC[C@]12C` [PANDAROSIDE D], the IC50 [5] was 31 µM, the Activity [1] was “inactive” and the Activity [2] was “inactive”. The IC50 [6] was 15.3 µM, the IC50 [7] was 13.5 µM and the Activity [3] was “inactive”. For the same compound, the Activity [8] was 96.6 µM and the IC50 [4] was 80.8 µM.
For `C=C(C(=O)C[C@@H](C)C1=C(O)C(=O)[C@@H]2C3=C(CC[C@]12C)[C@@]1(C)CC[C@H](O[C@@H]2O[C@H](C(=O)O)[C@@H](O)[C@H](O[C@@H]4OC[C@@H](O)[C@H](O)[C@H]4O)[C@H]2O)C[C@@H]1CC3)C(C)C` [PANDAROSIDE E], the IC50 [5] was 15.9 µM, the Activity [1] was “inactive” and the Activity [2] was “inactive”. The IC50 [6] was 9.4 µM, the IC50 [7] was 13.8 µM and the Activity [3] was “inactive”. The Activity [8] was 40.9 µM and the IC50 [4] was 71.6 µM.
With `CC(C)[C@@H](C)C(=O)C[C@@H](C)C1=C(O)C(=O)[C@@H]2C3=C(CC[C@]12C)[C@@]1(C)CC[C@H](O[C@@H]2O[C@H](C(=O)O)[C@@H](O)[C@H](O[C@@H]4OC[C@@H](O)[C@H](O)[C@H]4O)[C@H]2O)C[C@@H]1CC3` [PANDAROSIDE F] the IC50 [5] was 4.3 µM, the Activity [1] was “inactive” and the Activity [2] was “inactive”. The IC50 [6] was 2.4 µM, the IC50 [7] was 5.7 µM and the Activity [3] was “inactive”. It also gave an Activity [8] of 10.8 µM and an IC50 [4] of 20.3 µM.
With `CC[C@@H](C(=O)C[C@@H](C)C1=C(O)C(=O)[C@@H]2C3=CC[C@H]4C[C@@H](O[C@@H]5O[C@H](C(=O)O)[C@@H](O)[C@H](O[C@@H]6OC[C@@H](O)[C@H](O)[C@H]6O)[C@H]5O)CC[C@]4(C)[C@H]3CC[C@]12C)C(C)C` [PANDAROSIDE G] the IC50 [5] was 1.3 µM, the Activity [1] was “inactive” and the Activity [2] was “inactive”. The IC50 [6] was 0.8 µM, the IC50 [7] was 2.5 µM and the Activity [3] was “inactive”. For the same compound, the Activity [8] was 5.4 µM and the IC50 [4] was 9.7 µM.
`COc1cc([C@@H]2c3cc4c(cc3[C@H](O)[C@H]3COC(=O)[C@H]23)OCO4)cc(OC)c1OC` [PODOFILOX] gave an Activity [8] of 0.012 µM.
